Assay results of several laboratories.
MET: Hepatocyte growth factor receptor (MET, Homo sapiens, UniProt P08581)
MET M1250T: Hepatocyte growth factor receptor (MET, Homo sapiens, UniProt P08581, M1250T)

Cc1ccc(NC(=O)c2ccc(C)c(C(F)(F)F)c2)cc1C#Cc1nn(C2CCC(O)CC2)c2ncnc(N)c12 (stereo not drawn) — remaining signal (Hepatocyte growth factor receptor (MET, Homo sapiens, UniProt P08581, D1228N); cell-free assay; 10 µM): 103%
Nc1ncnc2occ(-c3ccc(NC(=O)Nc4cc(C(F)(F)F)ccc4F)cc3)c12 — remaining signal (MET; cell-free assay; 20 µM): 8.8%
CC(=O)Nc1c(C(C)=O)c(=O)n(C)c2nc(-c3ccc(Cl)cc3Cl)c(-c3ccc(Cl)cc3)cc12 — remaining binding (MET M1250T; cell-free assay, competition with immobilised ligand; 1 µM): 100%
Cc1cnc(NC2CCOCC2)nc1-n1cnc(C(=O)NC(CN)c2cc(F)cc(Cl)c2)c1 (stereo not drawn) — remaining activity (Hepatocyte growth factor receptor (MET, Homo sapiens, UniProt P08581, Y1230D); enzyme activity, inhibitor, radiometric; 1 µM): 97%
N[C@H]1CCN(c2nccc(-c3cnn4ncccc34)n2)C1 — remaining binding (MET M1250T; binding; 1 µM): 100%
O=S(=O)(NC1CCC(c2cc(F)ccc2F)(S(=O)(=O)c2ccc(Cl)cc2)CC1)C(F)(F)F (stereo not drawn) — remaining binding (MET; cell-free assay, competition with immobilised ligand; 1 µM): 100%
Cc1cc(NC(=O)c2cccc3cc(-c4cccc5[nH]nc(N)c45)ccc23)ccc1F — activity vs control (MET M1250T; enzyme activity, inhibitor; 0.1 µM): 113%
COCCOc1nc(-c2ccc(Cl)nc2)nc2c1CN(C(=O)c1ncn3ccccc13)CC2 — remaining binding (MET; cell-free assay, competition with immobilised ligand; 0.1 µM): 100%
CNC(=O)c1cc2c(Oc3ccc(NC(=O)C4(C(=O)Nc5ccc(F)cc5)CC4)cc3)ccnc2cc1OC — inhibition (Hepatocyte growth factor receptor (MET, Homo sapiens, UniProt P08581, D1228H); enzyme activity, inhibitor, radiometric; 1 µM): 103%
